How the values were obtained:
[1] = Oral bioavailability in Sprague-Dawley rat at 3 mg/kg and measured up to 24 hrs by LC-MS/MS analysis; format: ADME, organism-based; settings: in vivo
Method in brief: (§1)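 Each species was dosed IV at 0.3 mg/kg and PO as follows: mouse 10 mg/kg, rat 3, dog 3, monkey 1. Plasma PK parameters derived were CL, Vss, IV half-life and oral bioavailability (F%).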

[2] = Volume of distribution at steady state in cynomolgus monkey at 0.3 mg/kg, iv or 1 mg/kg, po and measured up to 24 hrs by LC-MS/MS analysis; format: ADME, organism-based, Macaca fascicularis; settings: in vivo, read-out: Vdss; method in brief: as §1
[3] = Volume of distribution at steady state in Beagle dog at 0.3 mg/kg, iv or 3 mg/kg, po and measured up to 24 hrs by LC-MS/MS analysis; format: ADME, organism-based, Canis lupus familiaris; settings: in vivo, read-out: Vdss; method in brief: as §1
[4] = Oral bioavailability in Beagle dog at 3 mg/kg and measured up to 24 hrs by LC-MS/MS analysis; format: ADME, organism-based, Canis lupus familiaris; settings: in vivo; method in brief: as §1
[5] = Volume of distribution at steady state in CD-1 mouse at 0.3 mg/kg, iv or 10 mg/kg, po and measured up to 24 hrs by LC-MS/MS analysis; format: ADME, organism-based; settings: in vivo, read-out: Vdss; method in brief: as §1
[6] = Oral bioavailability in cynomolgus monkey at 1 mg/kg and measured up to 24 hrs by LC-MS/MS analysis; format: ADME, organism-based, Macaca fascicularis; settings: in vivo; method in brief: as §1
[7] = Oral bioavailability in CD-1 mouse at 10 mg/kg and measured up to 24 hrs by LC-MS/MS analysis; format: ADME, organism-based; settings: in vivo; method in brief: as §1
[8] = Volume of distribution at steady state in Sprague-Dawley rat at 0.3 mg/kg, iv or 3 mg/kg, po and measured up to 24 hrs by LC-MS/MS analysis; format: ADME, organism-based; settings: in vivo, read-out: Vdss; method in brief: as §1

Compound | bioavailability [1] [%] | Vd [2] [L/kg] | Vd [3] [L/kg] | bioavailability [4] [%] | Vd [5] [L/kg] | bioavailability [6] [%] | bioavailability [7] [%] | Vd [8] [L/kg]
COc1cc(OCc2ccnc(Nc3cnn(C)c3)n2)cc2sc(N[C@H]3CCCC[C@@H]3O)nc12 | 81 | 0.45 | 3 | 37 | 1 | 21 | 100 | 3.4
Nc1nccc(COc2ccc3nc(N[C@@H]4CCCC[C@H]4O)sc3c2)c1Cl | 67 | 0.6 | 1.3 | 34 | 1.8 | 72 | > 90 | 0.75

From ChEMBL document CHEMBL4725356, “Discovery of IACS-9439, a Potent, Exquisitely Selective, and Orally Bioavailable Inhibitor of CSF1R” (J Med Chem, 2020)
